This note sets out measurements from ChEMBL document CHEMBL1146506, “Sesquiterpene coumarins from Ferula fukanensis and nitric oxide production inhibitory effects” (J Nat Prod, 2004).

Each structure is given as a SMILES string. Activity calls are given as the source filed them. The rule behind the calls is not given here.

Data set [1] deals with RAW264.7. The experiment in a line: Inhibition of LPS and INF-gamma-induced NO production in mouse RAW264.7 cells. Format: functional, cell-based. The method in brief:
(§1)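 Cells seeded at 1.2 × 10^6 cells/mL, preincubated 2 h at 37 °C. Test compound added together with E. coli LPS (100 ng/mL) and recombinant mouse IFN-γ (0.33 ng/mL), then incubated at 37 °C, usually 16 h. Nitrite in chilled culture supernatant measured with Griess reagent (1% sulfanilamide in 5% H3PO4, 0.1% naphthylethylenediamine) against NaNO2 standards, read at 550 nm minus 630 nm background.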

Data set [2] deals with RAW264.7. The experiment in a line: Inhibition of LPS and INF-gamma-induced NO production in mouse RAW264.7 cells at 10 ug/mL. The class given is functional, cell-based. Put shortly:
as §1

The subject of data set [3] is RAW264.7. The experiment in a line: Cytotoxicity against mouse RAW264.7 cells at 10 ug/mL. Format: cell-based. Put shortly:
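MTT assay. Compound given at 0.3–10 µg/mL during LPS/IFN-γ treatment for 24 h.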

For data set [4], the system named is RAW264.7. The experiment in a line: Inhibition of LPS and INF-gamma-induced iNOS mRNA expression in mouse RAW264.7 cells by RT-PCR analysis. Format: functional, cell-based. The method in brief: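 Cells at 1.2 × 10^6 cells/mL, preincubated 2 h at 37 °C, then test compound added with LPS (100 ng/mL) and IFN-γ (0.33 ng/mL) for about 8 h. Total RNA (250 ng) reverse-transcribed with oligo(dT) primer. iNOS and GAPDH amplified with specific primers for 25 cycles (94 °C 1 min, 60 °C 1 min, 72 °C 1.5 min).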

With `CC(C)=CC(=O)C/C(C)=C/CC[C@@]1(C)Oc2c(c(=O)oc3cc(O)ccc23)[C@@H]1C`, in the data set on RAW264.7 [1], inhibition was half-maximal at 24.6 µM (IC50).
For the molecule `CC(C)=CCC/C(C)=C/CC[C@@]1(C)Oc2c(c(=O)oc3cc(O)ccc23)[C@H]1C`, the result in the data set with RAW264.7 [2] was inactive. In addition, the Activity entry with RAW264.7 [3] was “Non-toxic”.
Taken in the same sequence, the figures for `CC(C)=CCC/C(C)=C/CC[C@@]1(C)Oc2c(c(=O)oc3cc(O)ccc23)[C@@H]1C` were “inactive” and “Non-toxic”.
In the case of `CC(C)=CC(=O)C/C(C)=C/CC[C@@]1(C)Oc2c(c(=O)oc3cc(O)ccc23)[C@H]1C` (relative stereo), in the data set on RAW264.7 [1], the IC50 is 31.2 µM.
For `CC(C)=CC(=O)/C=C(\C)CCC[C@@]1(C)Oc2c(c(=O)oc3cc(O)ccc23)[C@@H]1C` (relative stereo) [FUKANEFUROMARIN A], in the data set on RAW264.7 [1], half-maximal inhibition (IC50) was put at 13 µM.
Still for that read-out and setting: the same measure for `CC(C)=CC(=O)/C=C(\C)CCC[C@@]1(C)Oc2c(c(=O)oc3cc(O)ccc23)[C@H]1C` (relative stereo) [FUKANEFUROMARIN B]: 16.2 µM.
`CC(C)=CC(=O)/C=C(/C)CCC[C@@]1(C)Oc2c(c(=O)oc3cc(O)ccc23)[C@@H]1C` (relative stereo) [FUKANEFUROMARIN C]: in the data set on RAW264.7 [1], half-maximal inhibition (IC50) required 11.1 µM. Further, the Activity entry with RAW264.7 [4] is “Dose-dependent effect”.
Taken in the same sequence, the figures for `CC(C)=CC(=O)/C=C(/C)CCC[C@@]1(C)Oc2c(c(=O)oc3cc(O)ccc23)[C@H]1C` (relative stereo) [FUKANEFUROMARIN D] were 8.9 µM and “Dose-dependent effect”.

Usually IC50 stands for the concentration that inhibits the measured activity by half.
